# Screening data deposited in PubChem BioAssay by The Scripps Research Institute Molecular Screening Center.
# An excerpt weighted towards active compounds, which were near 3.5% of everything screened.
# PRMT1 inh: inhibitors of human PRMT1; Q99873; recombinant PRMT1, activity-based probe fluorescence polarization; inhibition, % at 2.79 µM; AID 652257; 1.3% of 370,000 active;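 active = inhibition above about 21% made by adding two undisclosed values, limit read from the data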
# HTRA1 inh: blocks human HTRA1 serine peptidase. Q92743. recombinant HTRA1, FP-rhodamine activity-based probe, fluorescence polarization. inhibition, % at 5.96 µM. 0.5% of 340,000 active; in the data active = inhibition above about 36%
# TCR-CD3 inh: inhibitors of human TCR-CD3 interaction. TAMRA-labeled TCR probe fluorescence, biochemical. inhibition, % at 9.4 µM. 0.37% of 360,000 active. AID 651800; in the data active = inhibition above about 19%;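 also: recombinant mutant TCR 2C K166C tagged with TAMRA read by polarization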
# SIAE inh: blocks human sialic acid acetylesterase | Q9HAT2 | SIAE FP-Rh probe binding, fluorescence polarization | inhibition, % at 9.66 µM | 0.69% of 370,000 active | AID 1053197;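 active = inhibition above a cutoff: mean of compounds within the control limits plus 3 SD of those, cut at about 17% in these data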
# mABHD4 FP: inhibits mouse alpha/beta hydrolase domain 4; inhibition, % at 8.92 µM; purified mABHD4, FP-Rh probe fluorescence polarization; AID 720543; Q8VD66; 0.54% of 370,000 active;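 active = inhibition exceeding the mean over every tested compound plus 3 SD, cut at about 30% in these data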
# Target sequence (Q8VD66 whole entry, looked up, the tested form may be a part): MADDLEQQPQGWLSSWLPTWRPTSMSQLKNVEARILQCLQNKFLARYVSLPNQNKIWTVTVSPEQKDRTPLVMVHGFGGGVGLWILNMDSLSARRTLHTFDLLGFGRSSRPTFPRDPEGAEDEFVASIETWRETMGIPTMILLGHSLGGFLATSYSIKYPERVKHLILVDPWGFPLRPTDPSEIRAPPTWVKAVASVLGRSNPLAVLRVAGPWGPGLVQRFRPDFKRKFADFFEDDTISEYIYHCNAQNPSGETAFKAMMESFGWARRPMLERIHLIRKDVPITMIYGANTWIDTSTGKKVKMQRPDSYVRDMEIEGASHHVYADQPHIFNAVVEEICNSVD
#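 assay system = mABHD4 protein | compound dosing = single nominal dose of 8.92 µM, 0.89% DMSO final | read-out basis = percent inhibition of probe binding, normalized to plate controls | schedule = Enzyme–compound pre-incubation 45 min, then probe 60 min, both 25 °C | detection = fluorescence polarization, excitation 525 nm, emission 598 nm, BODIPY TMR filters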
# rCAG RNA binder: binds r(CAG) RNA repeats; r(CAG) RNA repeat, TO-PRO-1 dye displacement fluorescence; inhibition, % at 3 µM; 1.3% of 370,000 active;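 active = inhibition above the plate cutoff, the mean of all test compounds on that plate plus 3 SD, cut at about 35% in these data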;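 also: higher means more dye released from RNA so lower well fluorescence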
# ABHD4 confirm: ABHD4 (mouse) inhibition, FP confirmation | shares compounds with mABHD4 FP | inhibition, % at 8.92 µM | 55% of 1,800 active | purified mABHD4, FP-Rh probe fluorescence polarization;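 active = mean inhibition across replicates above the hit cutoff set in the primary screen, cut at about 30% in these data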
# Numbers stand for hits; - = inactive; . = no result given; ! = not confirmed by another sample.
SMILES,PRMT1 inh,HTRA1 inh,TCR-CD3 inh,SIAE inh,mABHD4 FP,rCAG RNA binder,ABHD4 confirm
Cc1cc(O)ccc1N/C=C/c1onc(C)c1[N+](=O)[O-],33,-,-,-,56,-,-
COc1cc(OC)cc(C(=O)Nc2nc3ccccc3[nH]2)c1,-,-,-,-,36,-,31
CC1CCN(c2ccc(C(=O)O)cc2NS(=O)(=O)c2ccccc2)CC1,-,.,.,-,37,-,39
COCCCNC(=O)C1CCN(S(=O)(=O)c2ccc3[nH]c(=O)oc3c2)CC1,-,.,.,-,-,-,.
O=c1ccc(N=Nc2ccccc2)ccc1O,-,-,-,-,-,-,.
CC[C@@H](C)[C@H](CNC)NC[C@@H](Cc1cccc2ccccc12)NCCc1cccc(C(F)(F)F)c1,-,-,-,-,49,-,51
Oc1ccc2[nH]cc(CCc3ccccc3)c2c1-c1ccccc1,-,.,.,-,33,-,-
Cc1cc(=O)oc2cc(NC(=O)c3ccccc3C(=O)O)ccc12,-,-,-,-,-,-,.
COc1ccc(OC)c(N2Cc3cc(C)c(C)cc3C2)c1,-,-,-,-,30,-,36
CC1(C)Cc2c(sc3nc(SCC(=O)O)nc(N)c23)CO1,-,-,-,-,-,-,.
CC(C)CNC(=O)CC1Oc2ccccc2NC1=O (stereo not drawn),-,.,.,-,-,-,.
CNC[C@@H](Cc1ccccc1)NC[C@@H](CC1CCCCC1)NCCCc1ccccc1,-,-,-,-,38,-,46
O=C(Nc1ccc(NC(=O)c2ccccc2Cl)c(Cl)c1)c1ccccn1,-,.,.,-,-,.,.
COC(=O)Cn1nc(-c2ccccc2)c2cccc(C(F)(F)F)c21,-,.,.,-,-,.,.
COc1cc(/C=C2\SC(=O)N(CC(=O)Nc3cccc(C)c3)C2=O)cc([N+](=O)[O-])c1O,-,.,-,-,31,-,80
Oc1c(C=C2N=c3ccccc3=N2)sc(=S)n1-c1ccccc1,-,-,-,-,-,-,.
Oc1ccc2ccccc2c1/C=N/c1nccs1,-,-,-,-,-,-,.
CN1C(=O)CC(C(=O)O)SC1=Nc1ccc(F)cc1 (stereo not drawn),-,-,-,-,-,-,.
CC(C)OC(=O)CSc1nnc(-c2cnccn2)n1C,-,-,-,-,116,-,-
COc1cc(-n2nc(C)c3c2OC(N)=C(C#N)C3c2ccccc2)c(Cl)c(Br)c1O (stereo not drawn),-,-,-,-,30,-,40
COC(=O)CNC(c1ccccc1)c1cc(Br)ccc1NC(=O)CCN1CCOCC1 (stereo not drawn),-,-,-,-,-,-,.
Cc1ccc(C(=O)O)cc1[N+](=O)[O-],-,-,-,-,-,-,.
COc1ccc(CCNc2ccc(C(=O)O)cc2[N+](=O)[O-])cc1OC,-,-,-,-,45,-,43
O=C(O)C1Cn2c(nc3c(c2=O)C2(CCCC2)Cc2ccccc2-3)S1 (stereo not drawn),-,-,-,-,42,-,42
CCC(C)[C@@H](C(=O)OC)N(Cc1cn(Cc2ccccc2)nn1)S(=O)(=O)c1ccccc1Br (stereo partly drawn),-,.,.,-,-,-,.
SMILES,PRMT1 inh,HTRA1 inh,TCR-CD3 inh,SIAE inh,mABHD4 FP,rCAG RNA binder,ABHD4 confirm
Oc1ccc2ccccc2c1C=NNc1ccccn1,-,-,-,-,35.5,-,-
Nc1ccc2c(c1)-c1ccccc1S(=O)(=O)N2,22.2,-,-,-,49.9,-,31.1
C/C(=N\Nc1cccc(C(=O)O)c1)c1cc2ccccc2o1,-,-,-,-,32,-,30
CCOc1cccc2sc(NN)nc12,-,-,-,-,71,-,71
Cc1ccc(OCc2nc(C#N)c(NCc3ccc4c(c3)OCO4)o2)cc1,-,-,-,-,-,-,.
Cc1cc(C(F)(F)F)c2c(C)nn(CCc3nn[nH]n3)c2n1,-,-,-,-,-,-,.
N#Cc1ccccc1S(=O)(=O)N1CCN(CC(O)CN2CCOCC2)CC1 (stereo not drawn),-,-,-,-,38,-,-
Nc1c(Cl)ncnc1N/N=C/c1ccccn1,-,.,-,-,54,-,54
COP(=O)(CC(=O)OC(C)(C)C)C(CC(C)C)NC(=O)OCc1ccccc1 (stereo not drawn),-,.,.,-,-,-,.
COc1cccc(CNC(=O)[C@H]2CCCN2C(=O)[C@H]2CCCN2C(=O)OC(C)(C)C)c1,-,.,-,-,-,-,.
Cc1c(CCOC(=O)C2C3CC4CC(C3)CC2C4)sc[n+]1CC(=O)c1ccc(Br)cc1 (stereo not drawn),-,-,-,-,32!,-,36
C#CCOCCOCCOCCNc1nc(N2CCN(C(=O)Cn3cc(CCCN=C(N)N)nn3)CC2)nc(N2CCN(C(=O)[C@H](Cc3ccc(O)cc3)n3cc(CCO)nn3)CC2)n1,-,.,.,-,-,.,.
C=CCN1[C@H](Cc2ccccc2)COc2cccc(N3CCCC3)c2S1(=O)=O,-,.,.,-,-,-,.
CC(C)(C)C(=O)N1CCN(c2nc3ccc(Br)cc3s2)CC1,-,-,-,-,-,-,.
COc1ccccc1[C@@H]1C(c2ccccc2)=NN(c2ccc(Br)cc2)[C@H]1C(=O)N1CCOC1=O,-,-,-,-,49,-,-
CN(Cc1ccccc1)S(=O)(=O)c1cccc(C(=O)OCc2ccccc2)c1,-,.,.,-,-,-,.
O=C1C2C(C(=O)N1/N=C/c1cc([N+](=O)[O-])c(O)cc1O)C1C=CC2C12CC2 (stereo not drawn),-,-,-,-,31,-,-
NC(=S)n1[nH]c(-c2ccc([N+](=O)[O-])cc2)c(N=Nc2cccc([N+](=O)[O-])c2)c1=O,-,-,-,-,30,-,54
CC(=O)N=c1sc2nc3ccccc3nc2n1N(C(C)=O)C(C)=O,-,-,-,-,35,-,-
COc1ccc(CCNCC(O)COc2cccc(C)c2)cc1OC (stereo not drawn),-,.,.,-,-,-,.
Cc1ccc(CN2CCCCC(NC(=O)c3ccc(F)c(F)c3)C2=O)cc1 (stereo not drawn),-,.,.,-,-,-,.
Cc1ccc(Nc2nc(NCCO)c3ccccc3n2)cc1C,-,-,-,-,35,-,78
COc1cccc2c(=O)c3cccc(N)c3[nH]c12,-,-,-,-,58,-,66
CCOc1ccc2[nH]c3c(N4CCc5ccccc5C4)ncnc3c2c1,-,.,-,-,35,-,53
Cc1cc(C)nc(Nc2nc(-c3ccccc3)cs2)n1,-,-,-,-,-,-,.
CC(=O)Nc1ccc2c(c1)C(=O)N(C)[C@H]1CC[C@H](CC(=O)NCc3ccc(F)cc3)O[C@@H]1CO2,-,.,.,-,-,-,.
CCOc1ccc(NC(=O)c2ccc3c(SCC(=O)O)c4c(nc3c2)CCCC4)cc1,-,-,-,-,-,-,.
